Measured values reported in ChEMBL document CHEMBL1132160, “Structure-antiviral activity relationship in the series of pyrimidine and purine N-[2-(2-phosphonomethoxy)ethyl] nucleotide analogues. 1. Derivatives substituted at the carbon atoms of the base” (J Med Chem, 1999).
In brackets after ≈: the same amount, converted by molar mass.

How the values were obtained:
Cytomegalovirus [1] = assay: Inhibitory activity against cytomegalovirus (CMV) Davis strain; format: functional, organism-based; conditions: Human betaherpesvirus 5
In short: (§1)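 HEL cell cultures, grown to confluence, received 100 CCID50 of virus. After 1 h adsorption, the inoculum was removed and the cultures were incubated with serial concentrations of compound (400, 200, 100, ... μg/mL).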

[2] = Inhibitory activity against murine sarcoma virus induced transformation of murine C3H/3T3 embryo fibroblasts; format: functional, Mus musculus
In short: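 Murine C3H/3T3 embryo fibroblasts were seeded at 5 × 10⁵ cells/mL. After 24 h they were infected with 80 focus-forming units of MSV for 90–120 min at 37 °C. The medium was then replaced with fresh medium containing various compound concentrations, and transformation was examined microscopically after 6 days.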

Cytomegalovirus [3] = assay: Inhibitory activity against cytomegalovirus (CMV) AD 169 strain; format: functional, organism-based; conditions: Human betaherpesvirus 5; in short: as §1
Human alphaherpesvirus 1 [4] = assay: Inhibitory activity against herpes simplex virus type 1 (HSV-1) KOS strain; format: functional, organism-based
In short: (§2)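 Confluent E6SM cell cultures were inoculated with 100 CCID50 of virus and allowed 1 h for adsorption. Residual virus was then removed, and the cells were incubated with test compound at 400, 200, 100, ... μg/mL. Viral cytopathicity was scored once it reached completion in untreated infected controls.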

Human alphaherpesvirus 2 [5] = assay: Inhibitory activity against herpes simplex virus type 2 (HSV-2) G strain; format: functional, organism-based; in short: as §2
Vaccinia virus = assay: Inhibitory activity against vaccinia virus (VV); format: functional, organism-based; conditions: Orthopoxvirus vaccinia
In short: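 Confluent E6SM cell cultures were inoculated with 100 CCID50 of virus and left for 1 h adsorption, then residual virus was removed. Cultures were incubated with test compound at serial concentrations (400, 200, 100, ... μg/mL). Virus-induced cytopathicity was scored once it reached completion in untreated infected control cultures.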

[6] = tested on: Human immunodeficiency virus 1; assay: Inhibitory activity of compound against human immunodeficiency virus type 1 (HIV-1) induced cytopathogenicity in MT-4 cells; format: functional, organism-based; conditions: Human immunodeficiency virus 1, MT4
In short: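 Human MT-4 cells (~4 × 10⁵ cells/mL) were infected with 100 CCID50 of HIV-1 (IIIB)/mL and seeded into wells containing compound dilutions. After 5 days at 37 °C, viable cells were counted by trypan blue exclusion in a blood cell counting chamber.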

[7] = tested on: Human immunodeficiency virus 1; assay: Inhibition of human immunodeficiency virus type 1 (HIV-1) induced cytopathogenicity in CEM cells; format: functional, organism-based; conditions: Human immunodeficiency virus 1, CCRF-CEM
In short: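 CEM cells (~3 × 10⁵ cells/mL) were infected with 100 CCID50 of HIV-1 (IIIB)/mL and plated with dilutions of compound. After 4 days at 37 °C, giant cell formation was assessed microscopically.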

[8] = tested on: Human immunodeficiency virus 2; assay: Inhibition of human immunodeficiency virus type 2 (HIV-2) induced cytopathogenicity in CEM cells; format: functional, organism-based; conditions: Human immunodeficiency virus 2, CCRF-CEM
Human alphaherpesvirus 1 [9] = assay: Inhibitory activity against herpes simplex virus type 1 (HSV-1) McIntyre strain; format: functional, organism-based; in short: as §2
[10] = Inhibitory activity against herpes simplex virus type 2 (HSV-2) 196 strain; format: functional; in short: as §2
Human alphaherpesvirus 2 [11] = assay: Inhibitory activity against herpes simplex virus type 2 (HSV-2) Lyons strain; format: functional, organism-based; in short: as §2
Human alphaherpesvirus 1 [12] = assay: Inhibition of herpes simplex virus type 1 (HSV-1) F strain; format: functional, organism-based; in short: as §2

Compound | EC50 (Cytomegalovirus [1]) [µg/mL] | EC50 [2] [µg/mL] | EC50 (Cytomegalovirus [3]) [µg/mL] | EC50 (Human alphaherpesvirus 1 [4]) [µg/mL] | EC50 (Human alphaherpesvirus 2 [5]) [µg/mL] | EC50 (Vaccinia virus) [µg/mL] | EC50 [6] [µg/mL] | EC50 [7] [µg/mL] | EC50 [8] [µg/mL] | EC50 (Human alphaherpesvirus 1 [9]) [µg/mL] | EC50 [10] [µg/mL] | EC50 (Human alphaherpesvirus 2 [11]) [µg/mL] | EC50 (Human alphaherpesvirus 1 [12]) [µg/mL]
CC(C)OP(=O)(COCCn1cnc2c(N)ncnc21)OC(C)C | 30 (≈ 84 µM) | > 40 | 8 (≈ 22.4 µM) | > 400 | > 400 | > 400 | 171 (≈ 479 µM) | – | – | – | – | – | –
Cc1nc(N)nc2c1ncn2CCOCP(=O)(O)O | > 50 | 30 (≈ 104 µM) | > 50 | > 200 | 400 (≈ 1390 µM) | > 400 | – | > 100 | > 100 | – | – | – | –
Nc1cc2ncn(CCOCP(=O)(O)O)c2c(O)n1 | > 100 | – | > 100 | > 200 | > 200 | – | – | – | – | > 200 | > 200 | > 200 | > 200
Nc1ncnc2c1ncn2CCOCP(=O)(O)O [ADEFOVIR] | 77 (≈ 282 µM) | – | 30 (≈ 110 µM) | 3.6 (≈ 13.2 µM) | 1.1 (≈ 4.03 µM) | – | – | – | – | – | – | – | –
CCOP(=O)(COCCn1cnc2c(N)ncnc21)OCC | – | > 40 | – | – | – | – | – | > 100 | > 100 | – | – | – | –
CC(C)OP(=O)(COCCn1cnc2c(S)ncnc21)OC(C)C | > 50 | > 40 | > 50 | > 400 | > 400 | > 400 | – | > 100 | > 100 | – | – | – | –
CC(C)OP(=O)(COCCn1cnc2c(O)nc(N)nc21)OC(C)C | > 50 | 13.5 (≈ 36.2 µM) | > 50 | 240 (≈ 643 µM) | 400 (≈ 1070 µM) | – | – | > 100 | > 100 | 80 (≈ 214 µM) | 240 (≈ 643 µM) | 240 (≈ 643 µM) | 240 (≈ 643 µM)
Nc1nc(Cl)c2ncn(CCOCP(=O)(O)O)c2n1 | 0.3 (≈ 0.975 µM) | > 0.16 | 0.05 (≈ 0.163 µM) | 0.23 (≈ 0.748 µM) | 0.38 (≈ 1.24 µM) | – | – | > 0.16 | > 0.16 | 0.22 (≈ 0.715 µM) | 0.38 (≈ 1.24 µM) | 0.38 (≈ 1.24 µM) | 0.13 (≈ 0.423 µM)
CC(C)CCCCCOP(=O)(COCCn1cnc2c(O)nc(N)nc21)OCCCCCC(C)C | 1.1 (≈ 2.14 µM) | > 40 | 1.2 (≈ 2.34 µM) | > 80 | > 80 | > 80 | – | > 4 | > 4 | – | – | – | –
CC(C)OP(=O)(COCCn1c(Br)nc2c(O)nc(N)nc21)OC(C)C | > 50 | > 40 | > 50 | > 400 | > 400 | – | – | > 100 | > 100 | 240 (≈ 531 µM) | 240 (≈ 531 µM) | 240 (≈ 531 µM) | 240 (≈ 531 µM)
CC(C)OP(=O)(O)COCCn1cnc2c(O)nc(N)nc21 | 0.3 (≈ 0.906 µM) | > 0.064 | 0.35 (≈ 1.06 µM) | 5.7 (≈ 17.2 µM) | 5.3 (≈ 16 µM) | – | – | > 20 | 11 (≈ 33.2 µM) | 0.64 (≈ 1.93 µM) | 1.9 (≈ 5.74 µM) | 1.9 (≈ 5.74 µM) | 0.64 (≈ 1.93 µM)
Nc1nc(O)nc2c1ncn2CCOCP(=O)(O)O | > 50 | 123 (≈ 425 µM) | > 50 | > 400 | > 400 | > 50 | – | > 100 | > 100 | – | – | – | –
CC(C)OP(=O)(O)COCCn1cnc2c(N)ncnc21 | > 50 | > 40 | > 50 | 200 (≈ 634 µM) | 300 (≈ 952 µM) | > 400 | – | > 100 | > 100 | – | – | – | –
CC(C)CCCCCOP(=O)(COCCn1cnc2c(Cl)nc(N)nc21)OCCCCCC(C)C | 1 (≈ 1.88 µM) | > 8 | 0.86 (≈ 1.62 µM) | > 16 | > 16 | > 16 | – | > 4 | > 4 | – | – | – | –
CC(C)CCCCCOP(=O)(COCCn1cnc2c(N)ncnc21)OCCCCCC(C)C | 3 (≈ 6.03 µM) | – | 1 (≈ 2.01 µM) | > 3.2 | 3.2 (≈ 6.43 µM) | > 3.2 | – | > 4 | > 4 | – | – | – | –
CC(C)CCCCCOP(=O)(COCCn1cnc2c(N)nc(N)nc21)OCCCCCC(C)C | 0.8 (≈ 1.56 µM) | > 8 | 0.86 (≈ 1.68 µM) | > 16 | > 16 | > 16 | – | > 4 | > 4 | – | – | – | –
CC(C)OP(=O)(O)COCCn1cnc2c(N)nc(N)nc21 | > 50 | > 200 | > 50 | 150 (≈ 454 µM) | > 400 | > 400 | – | > 100 | > 100 | – | – | – | –
CC(C)CCCCCOP(=O)(COCCn1cnc2nc(N)nc(O)c21)OCCCCCC(C)C | 11 (≈ 21.4 µM) | > 8 | 11 (≈ 21.4 µM) | > 16 | > 16 | > 16 | – | > 20 | > 20 | – | – | – | –
Nc1nc(F)nc2c1ncn2CCOCP(=O)(O)O | > 50 | 22.3 (≈ 76.6 µM) | > 50 | 70 (≈ 240 µM) | 70 (≈ 240 µM) | 150 (≈ 515 µM) | – | > 100 | 40 (≈ 137 µM) | – | – | – | –
Nc1nc(O)c2nc(Br)n(CCOCP(=O)(O)O)c2n1 | > 50 | > 0.16 | 43 (≈ 117 µM) | 240 (≈ 652 µM) | 240 (≈ 652 µM) | – | – | > 100 | > 100 | 240 (≈ 652 µM) | 240 (≈ 652 µM) | > 400 | 240 (≈ 652 µM)
Nc1cccc2c1ncn2CCOCP(=O)(O)O | > 50 | > 200 | > 50 | > 400 | > 400 | > 400 | – | > 100 | > 100 | – | – | – | –
CC(C)CCCCCOP(=O)(COCCn1cnc2nc(N)nc(Cl)c21)OCCCCCC(C)C | > 5 | > 8 | 5 (≈ 9.4 µM) | > 16 | > 16 | > 16 | – | > 4 | > 4 | – | – | – | –
